About 130 (0.21%) of roughly 62,000 compounds were called active. The sample holds actives, similar compounds and a random draw of the others, so the mix is not that of the screen. A number with no mark means an inactive call.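 Rule for the calls: active = inhibition above the mean of all tested compounds plus 3 SD (cut at about 40% in these data); inactive = the rest.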

This test is described as follows: inhibitors of PMA/ionomycin-induced NF-kB reporter, primary screen, antigen receptor NF-kB inhibitor project, cell-based, HEK-293 luciferase reporter, luminescence (AID 465).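 Note: 0% = stimulated DMSO wells and 100% = 10 µM reference inhibitor 5653914.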 To be noted: HEK-293 NF-kB luciferase reporter, at 3 µM, stronger effect = higher value. An outline of the steps:
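Material: HEK-293 cells with stable firefly luciferase reporter driven by four HIV NF-kB elements / Also added: PMA plus ionomycin mix as NF-kB-activating stimulus / Compound dosing: 3 µM once, 0.30% DMSO / Times: 1 h pretreatment, 16 h stimulation, 37 °C / Signal: luminescence / Evaluation: per-plate % inhibition versus controls / Benchmarks: DMSO and 10 µM reference inhibitor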
Take `Cc1nc(C)c(C(=O)Nc2ccc(C)c(F)c2)o1`: the inhibition is 19.9%. `Cc1nnc(Sc2nc3c(c(=O)[nH]c(=O)n3C)n2Cc2ccccc2)s1`: the inhibition was -1.3%. In the case of `COC(=O)c1ccccc1NC(=O)c1ccccc1NS(C)(=O)=O` it was 14.9%; in that of `CCOc1ncccc1C(=O)OCc1cn2cc(Cl)ccc2n1`, 7.4%; in that of `CCCCc1nc2c(=O)[nH]c3ccccc3c2o1`, 7.6%. Consider `O=C(CN1C(=O)NC2(CCCCC2)C1=O)NCCC1=CCCCC1`, for which the inhibition is 17.4%. Under `O=C(OCC(=O)N1CCCC1)c1ccco1` stands 9.6%; under `C=CCC(NCCCO)c1cccc(OC)c1OC` (configuration not stated), 7.1%; under `CCn1cc(C(=O)NC2CCCCCC2)c(=O)c2cc(S(=O)(=O)N3CCCCC3)ccc21`, 20.8%. For `O=c1ccc2cc(S(=O)(=O)N3CCN(c4ccccc4)CC3)ccc2o1`, the inhibition is 10.7%.

For the compound `Nc1ccc(SCCN2C(=O)c3ccccc3C2=O)cc1`, the inhibition is 6.7%.

Regarding `C=CCNC(=O)c1cc(-c2ccccc2O)on1`, the inhibition was -6.4%. For the compound `CCCn1cc(SCC(N)=O)c2ccccc21`, the inhibition is 2.8%.

As to `CCOC(=O)c1cccc(NC(=O)C2CCCN(S(=O)(=O)c3cnc[nH]3)C2)c1` (configuration not stated), the inhibition was 11.6%.

For `COc1ccc(C(=O)Nc2ccc3c(c2)OCO3)cc1OC`, the inhibition is -6.2%. Consider `CCCS(=O)(=O)C(=C1Nc2ccccc2N1)S(=O)(=O)CCC`, for which the inhibition is 3.3%.

In the case of `COC(=O)Nc1ccc(S(=O)(=O)N(C)CC(F)(F)C(F)F)cc1`, the inhibition was 3.4%. For the compound `CCC(=O)Nc1ccccc1C(=O)N1CCN(Cc2ccccc2)CC1`, the inhibition was 9.5%.

As to `Cc1[nH]c2ccccc2c1C(=O)CSCC(=O)O`, the inhibition was 16%. On to `Cc1cc(C)c(S(=O)(=O)NCCCN2CCOCC2)cc1Br`, for which the inhibition is 11.3%. In the case of `COc1ccc(-c2nnn(CC(=O)N(CCO)C(C(=O)NC3CCCC3)c3ccc(F)cc3)n2)cc1` (configuration not stated), the inhibition is 24%.

For the compound `Cc1cc(Cl)c(S(=O)(=O)NCCC(=O)O)cc1OCC(N)=O`, the inhibition is 1.4%. Turning to `N#CCCn1cnc2ccccc21`, the inhibition is 13.5%. In the case of `C/C(=C\C(=O)c1cccnc1)Nc1ccc(C)c(C)c1` it was -5%; in that of `Cn1c(NC(=O)c2ccc3c(c2)OCO3)cc(=O)n(C)c1=O`, -1.2%.

Take `CC(=O)c1c(C)n([O-])c2ccccc2[n+]1=O`: the inhibition is 12.7%. For `O=C(c1ccco1)N1CCN(C(=O)c2ccc(COc3ccc(F)cc3)o2)CC1`, the inhibition is 7%. `CCC(C)(C)n1nnnc1C(c1ccccc1OC)N1CCSCC1` (configuration not stated): the inhibition was 9.6%. With `CC1CCCN(Cc2nc3c(c(=O)n(C)c(=O)n3C)n2Cc2cccc3ccccc23)C1` (configuration not stated), the inhibition is 30.3%.

As for `CCC1Oc2ccc(Cl)cc2N(CC(=O)O)C1=O` (configuration not stated), the inhibition was 10.2%. In the case of `COC(=O)NC1(C(F)(F)F)NC(=O)N(C2CCCCC2)C1=O` (configuration not stated), the inhibition was 9.8%. `COc1ccc2c(c1)CCc1c(C(=O)Nc3c(C)n(C)n(-c4ccccc4)c3=O)noc1-2`: the inhibition is 23.3%.

In the case of `CCOC(=O)N1CCN(C(=O)COc2ccc(Br)cc2)CC1`, the inhibition was 3.3%.

With `COc1ccc(C)cc1NC(=O)c1[nH]c(C)c(C(C)=O)c1C`, the inhibition is 8.7%. In the case of `CCc1cc(=O)oc2cc(OCC(=O)N3CCCc4ccccc43)ccc12`, the inhibition is 12.9%. Take `CC1CN(C(=O)CN2C(=O)NC(C)(c3ccccc3)C2=O)CC(C)O1` (configuration not stated): the inhibition is 6.5%. Consider `O=C(CCC(=O)N1CCN(S(=O)(=O)c2ccccc2)CC1)NC1CCCc2ccccc21` (configuration not stated), for which the inhibition was 15.4%. For `CCCCOc1ccc(-c2nnc(-c3ccco3)o2)cc1`, the inhibition was -34%. Turning to `c1n[nH]c(NCc2ccc3c(c2)OCO3)n1`, the inhibition was 0.1%.

With `Cc1ccc2nc(S(=O)(=O)O)[nH]c2c1`, the inhibition was 13.2%. For the compound `Cn1c(=O)c2c(nc(SCCNS(=O)(=O)c3ccccc3)n2C)n(C)c1=O`, the inhibition is 11.9%. With `Cc1cc(C(=O)COC(=O)c2cccs2)c(C)n1-c1c(C)n(C)n(-c2ccccc2)c1=O`, the inhibition was 20%.

`CCOc1cc(C(=O)N2CCc3cc(OC)c(OC)cc3C2)ccc1OC(F)F`: the inhibition was 31.7%.

With `CCOC(=O)c1cnc(SCC(=O)NCc2ccco2)nc1N`, the inhibition was -2%.

Turning to `CCCCN(C)Cc1c(C)[nH]c2ccc(Cl)cc2c1=O`, the inhibition is 9.1%.

For `Cc1ccsc1C(=O)OCC(=O)c1cc2ccccc2o1`, the inhibition was 3.8%.

`COc1ccc(OC)c(NC(=O)CSc2nc3cccnc3n2C)c1`: the inhibition was 18.9%.

For the origin of these results see PubChem BioAssay AID465 (The Scripps Research Institute Molecular Screening Center, 2006).
